Test results taken from article PMC11382307 (Asian Journal of Pharmaceutical Sciences, 2024).

Test system: bEnd.3 cells
Test: In vitro cellular uptake in bEnd.3 cells
Format: in vitro ADME
Conditions: for cellular uptake observed by confocal imaging: 10 µM FITC-labelled peptide or free FITC, confocal microscopy
Summary of the method: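 bEnd.3 cells were seeded at 5 × 10^4/cm2 for 24 h, untreated or pretreated with poly-lysine (4 kDa, 20 µM, 1 h). They were exposed to 10 µM FITC-peptide or free FITC for 10 min, 30 min or 2 h, washed with cold PBS and fixed in 4 % PFA. Staining was DiD (10 µM, 30 min) or Hoechst, followed by confocal imaging. Flow cytometry was run on trypsinised cells (Ex 488/Em 525 nm). Mean ± SD, n = 3.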

[1] = 10 µM FITC-labelled peptide, 2 h, flow cytometry, n = 3

In the case of `O=C1OC2(c3ccc(O)cc3Oc3cc(O)ccc32)c2ccc(N=C=S)cc21` [free FITC, reference compound], the “cellular uptake observed by confocal imaging” value (2 h) is reported as “weak cellular uptake”.
In the case of “MAPRGFSCLLLLTGEIDLPVKRRAGGR(d)-Dmt-KF-NH2 [HNRS]”, the “cellular uptake observed by confocal imaging” value (2 h) is reported as “weak cellular uptake”, the “adsorption to cell membrane” value (10 µM FITC-labelled peptide, 10 min, confocal) is reported as “adsorbed on the plasma membrane” and the “cellular uptake relative to HNSS” value [1] is reported as 13.9%. The “fluorescence intensity of cellular uptake relative to HNG” value [1] was 1.5 fold.
